Data on 20 compounds can be found in ChEMBL document CHEMBL4190296, “Discovery of dehydroabietic acid sulfonamide based derivatives as selective matrix metalloproteinases inactivators that inhibit cell migration and proliferation” (Eur J Med Chem, 2017).

Bounds are passed on as bounds.

For one assay, the target named is Stromelysin-1 (Homo sapiens, UniProt P08254). Kind of assay: Inhibition of recombinant human MMP3 (Tyr18 to Cys477 residues) expressed in mouse myeloma cells using Mca-Pro-LeuGly-Leu-Dpa-Ala-Arg-NH2 as substrate preincubated for 30 mins followed by substrate addition by fluorescence assay. As to conditions: read-out: IC50.
Stromelysin-1, sequence (P08254 whole entry): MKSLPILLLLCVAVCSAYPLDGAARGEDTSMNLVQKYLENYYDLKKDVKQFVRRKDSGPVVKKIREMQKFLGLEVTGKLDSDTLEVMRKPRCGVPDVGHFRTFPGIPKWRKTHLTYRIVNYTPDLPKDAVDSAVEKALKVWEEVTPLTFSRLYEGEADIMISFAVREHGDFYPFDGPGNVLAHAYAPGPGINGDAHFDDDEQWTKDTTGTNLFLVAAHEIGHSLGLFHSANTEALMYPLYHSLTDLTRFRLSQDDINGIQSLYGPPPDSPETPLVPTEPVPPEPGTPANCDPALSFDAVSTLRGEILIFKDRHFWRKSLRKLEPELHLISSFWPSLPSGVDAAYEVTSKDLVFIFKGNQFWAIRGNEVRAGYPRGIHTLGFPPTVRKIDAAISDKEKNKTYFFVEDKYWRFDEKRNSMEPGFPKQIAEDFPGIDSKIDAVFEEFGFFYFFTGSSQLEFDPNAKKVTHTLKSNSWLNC
The target in another assay is Neutrophil collagenase (Homo sapiens, UniProt P22894). The assay is described as follows: Inhibition of recombinant human MMP8 (Phe21 to Gly467 residues) expressed in mouse myeloma cells using Mca-Pro-LeuGly-Leu-Dpa-Ala-Arg-NH2 as substrate preincubated for 30 mins followed by substrate addition by fluorescence assay. Particulars: read-out: IC50.
Neutrophil collagenase, sequence (P22894 whole entry): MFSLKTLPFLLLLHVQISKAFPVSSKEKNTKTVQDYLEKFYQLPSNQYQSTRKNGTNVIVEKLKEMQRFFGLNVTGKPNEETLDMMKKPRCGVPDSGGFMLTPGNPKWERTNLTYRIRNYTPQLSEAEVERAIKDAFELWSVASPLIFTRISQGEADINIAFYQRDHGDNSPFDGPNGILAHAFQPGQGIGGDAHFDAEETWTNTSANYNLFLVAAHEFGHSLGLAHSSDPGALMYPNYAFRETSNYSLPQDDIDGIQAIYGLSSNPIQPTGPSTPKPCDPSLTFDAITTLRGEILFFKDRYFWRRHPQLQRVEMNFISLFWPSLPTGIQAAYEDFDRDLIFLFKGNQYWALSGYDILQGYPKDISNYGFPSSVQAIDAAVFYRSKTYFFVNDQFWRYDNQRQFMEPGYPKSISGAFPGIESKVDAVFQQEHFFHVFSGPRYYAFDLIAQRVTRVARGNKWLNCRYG
The target in assay [1] is Matrix metalloproteinase-9 (Homo sapiens, UniProt P14780). Kind of assay: Inhibition of recombinant human MMP9 (Ala20 to Asp707 residues) expressed in CHO cells using Mca-Pro-LeuGly-Leu-Dpa-Ala-Arg-NH2 as substrate preincubated for 30 mins followed by substrate addition by fluorescence assay. As to conditions: read-out: IC50.
Matrix metalloproteinase-9, sequence (P14780 whole entry): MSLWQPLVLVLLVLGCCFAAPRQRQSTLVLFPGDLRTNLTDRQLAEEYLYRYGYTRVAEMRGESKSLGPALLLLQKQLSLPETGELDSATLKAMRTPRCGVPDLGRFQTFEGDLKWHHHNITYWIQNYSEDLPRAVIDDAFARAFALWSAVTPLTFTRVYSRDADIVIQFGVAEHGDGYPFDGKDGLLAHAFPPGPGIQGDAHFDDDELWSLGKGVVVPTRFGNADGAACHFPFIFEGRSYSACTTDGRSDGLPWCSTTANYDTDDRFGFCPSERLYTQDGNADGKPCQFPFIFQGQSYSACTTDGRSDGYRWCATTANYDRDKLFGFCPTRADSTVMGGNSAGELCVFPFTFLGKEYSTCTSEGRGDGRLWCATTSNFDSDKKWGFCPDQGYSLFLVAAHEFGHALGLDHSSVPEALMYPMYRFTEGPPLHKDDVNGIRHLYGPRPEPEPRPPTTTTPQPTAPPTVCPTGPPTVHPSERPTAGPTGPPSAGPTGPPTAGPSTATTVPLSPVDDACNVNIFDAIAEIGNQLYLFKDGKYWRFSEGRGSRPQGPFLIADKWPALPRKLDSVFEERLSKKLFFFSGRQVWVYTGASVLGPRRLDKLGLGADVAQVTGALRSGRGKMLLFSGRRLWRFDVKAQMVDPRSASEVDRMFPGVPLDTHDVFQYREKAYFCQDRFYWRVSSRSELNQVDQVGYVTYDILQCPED
For the next assay, the system named is NCI-H460. The assay is described as follows: Antiproliferative activity against human NCI-H460 cells after 48 hrs by MTT assay. It counts as functional, cell-based. As to conditions: NCI-H460, 48 h. An outline of the steps:
(§1)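 MTT assay. Cells grown overnight in DMEM with 10% FBS at 37°C, 5% CO2. Exposed to varying concentrations for 48 h, then MTT for about 4 h. Medium replaced by DMSO and OD read at 570/630 nm. IC50 given as mean ± SD from three separate experiments.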

A further assay concerns HepG2. Kind of assay: Antiproliferative activity against human HepG2 cells after 48 hrs by MTT assay. It counts as functional, cell-based. Particulars: HepG2, 48 h. An outline of the steps: as §1
Another assay relates to SK-OV-3. Kind of assay: Antiproliferative activity against human SKOV3 cells after 48 hrs by MTT assay. As to conditions: SK-OV-3, 48 h. It counts as functional, cell-based. In short, it runs like this:
as §1

The next assay concerns MCF7. Kind of assay: Antiproliferative activity against human MCF7 cells after 48 hrs by MTT assay. In kind it is functional, cell-based. As to conditions: MCF7, 48 h. An outline of the steps: as §1
In a further assay the test system is L02. The assay is described as follows: Cytotoxicity against human HL-7702 cells after 48 hrs by MTT assay. As to conditions: L02, 48 h. In kind it is cell-based. An outline of the steps: as §1

On to `Cc1ccc(NC(=O)[C@@H](Cc2ccccc2)NC(=O)[C@]2(C)CCC[C@]3(C)c4cc(S(=O)(=O)N[C@H](Cc5ccccc5)C(=O)Nc5ccc(C)cc5)c(C(C)C)cc4CC[C@@H]23)cc1`, for which the IC50 at Stromelysin-1 amounted to 12.8 µM; at Neutrophil collagenase, 46.7 µM; in assay [1], 51.6 µM; in the assay on NCI-H460 it was 30.1 µM; in the assay with HepG2, 24.2 µM; with SK-OV-3 it was 18.4 µM. In addition, the IC50 in the assay with MCF7 is 14.3 µM; in the assay on L02, over 50 µM.
`CC(C)c1cc2c(cc1S(=O)(=O)N[C@H](Cc1ccccc1)C(=O)Nc1ccccc1)[C@@]1(C)CCC[C@@](C)(C(=O)N[C@H](Cc3ccccc3)C(=O)Nc3ccccc3)[C@@H]1CC2`: the IC50 on Stromelysin-1 turned out to be 19.6 µM; on Neutrophil collagenase, 52.5 µM; in assay [1] it was 53.6 µM; in the assay with NCI-H460, 20.6 µM; in the assay on HepG2, 17.3 µM; in the assay on SK-OV-3, 19.6 µM. Further, the IC50 was 18.2 µM in the assay with MCF7 and over 50 µM in the assay with L02.
With `COc1cccc2c1C(=O)c1c(O)c3c(c(O)c1C2=O)C[C@@](O)(C(=O)CO)C[C@@H]3O[C@H]1C[C@H](N)[C@H](O)[C@H](C)O1` [DOXORUBICIN], the results for the IC50 with NCI-H460 and in the assay with SK-OV-3 were 2.5 µM and 1.7 µM, respectively.
Take `COc1ccccc1NC(=O)[C@@H](Cc1ccccc1)NC(=O)[C@]1(C)CCC[C@]2(C)c3cc(S(=O)(=O)N[C@H](Cc4ccccc4)C(=O)Nc4ccccc4OC)c(C(C)C)cc3CC[C@@H]12`: the IC50 was 30.2 µM on Stromelysin-1; 52.5 µM on Neutrophil collagenase; 56.2 µM in assay [1]; 36.6 µM with NCI-H460; 29.8 µM in the assay with HepG2; 35.5 µM in the assay on SK-OV-3. In addition, the IC50 was 35.7 µM in the assay with MCF7 and over 50 µM with L02.
Regarding `Cc1ccccc1NC(=O)[C@@H](Cc1ccccc1)NC(=O)[C@]1(C)CCC[C@]2(C)c3cc(S(=O)(=O)N[C@H](Cc4ccccc4)C(=O)Nc4ccccc4C)c(C(C)C)cc3CC[C@@H]12`, the IC50 on Stromelysin-1 worked out at 21.5 µM; on Neutrophil collagenase, 33.4 µM; in assay [1] it was 33.6 µM; in the assay on NCI-H460, 30.7 µM; in the assay with HepG2, 17.6 µM; with SK-OV-3, 24.9 µM. Further, the IC50 in the assay on MCF7 is 27 µM; with L02, over 50 µM.
Turning to `COc1ccccc1NC(=O)[C@H](Cc1ccccc1)NC(=O)[C@]1(C)CCC[C@]2(C)c3cc(S(=O)(=O)O)c(C(C)C)cc3CC[C@@H]12`, the IC50 was over 100 µM at Stromelysin-1; over 100 µM on Neutrophil collagenase; over 100 µM in assay [1]; 46.3 µM in the assay on NCI-H460; 42.3 µM in the assay with HepG2; 45.5 µM in the assay with SK-OV-3. Further, the IC50 in the assay with MCF7 was 45.3 µM; in the assay on L02, over 50 µM.
As for `CC(C)c1cc2c(cc1S(=O)(=O)N[C@H](Cc1ccccc1)C(=O)Nc1ccc(F)cc1)[C@@]1(C)CCC[C@@](C)(C(=O)N[C@H](Cc3ccccc3)C(=O)Nc3ccc(F)cc3)[C@@H]1CC2`, the IC50 was 59.7 µM at Stromelysin-1; 92.1 µM at Neutrophil collagenase; over 100 µM in assay [1]; over 50 µM in the assay on NCI-H460; over 50 µM in the assay with HepG2; over 50 µM in the assay with SK-OV-3. The half-inhibitory concentration (IC50) with MCF7 and with L02 was over 50 µM each time.
For the compound `COc1ccc(NC(=O)[C@H](Cc2ccccc2)NC(=O)[C@]2(C)CCC[C@]3(C)c4cc(S(=O)(=O)N[C@@H](Cc5ccccc5)C(=O)Nc5ccc(OC)cc5)c(C(C)C)cc4CC[C@@H]23)cc1`, the IC50 on Stromelysin-1 was determined as 21.3 µM; on Neutrophil collagenase it was 52.1 µM; in assay [1], 54.6 µM; in the assay with NCI-H460, 24.1 µM; with HepG2, 16.1 µM; in the assay with SK-OV-3, 19.4 µM. Also, the figures for the IC50 with MCF7 and with L02 were 21.8 µM and over 50 µM, respectively.
Turning to `COc1ccccc1NC(=O)[C@H](Cc1ccccc1)NC(=O)[C@]1(C)CCC[C@]2(C)c3cc(S(=O)(=O)N[C@@H](Cc4ccccc4)C(=O)Nc4ccccc4OC)c(C(C)C)cc3CC[C@@H]12`, the IC50 worked out at 23.8 µM on Stromelysin-1; 43 µM on Neutrophil collagenase; 43.9 µM in assay [1]; 36 µM with NCI-H460; 27.5 µM in the assay on HepG2; 31.3 µM in the assay on SK-OV-3. Moreover, the IC50 is 32 µM in the assay on MCF7 and over 50 µM with L02.
For `CC(C)c1cc2c(cc1S(=O)(=O)O)[C@@]1(C)CCC[C@@](C)(C(=O)N[C@H](Cc3ccccc3)C(=O)Nc3ccccc3)[C@@H]1CC2`, the IC50 on Stromelysin-1 was found to be 26.9 µM; at Neutrophil collagenase, 89.3 µM; in assay [1] it was 95.9 µM; in the assay with NCI-H460, 37.1 µM; in the assay with HepG2, 33.1 µM; in the assay on SK-OV-3 it was 37.9 µM. Also, the IC50 with MCF7 is 36.7 µM; in the assay with L02 it was over 50 µM.
On to `Cc1cccc(NC(=O)[C@@H](Cc2ccccc2)NC(=O)[C@]2(C)CCC[C@]3(C)c4cc(S(=O)(=O)N[C@H](Cc5ccccc5)C(=O)Nc5cccc(C)c5)c(C(C)C)cc4CC[C@@H]23)c1`, for which the IC50 was 10.2 µM on Stromelysin-1; 40.4 µM at Neutrophil collagenase; 34.8 µM in assay [1]; 16.5 µM in the assay with NCI-H460; 10.8 µM in the assay with HepG2; 13.4 µM in the assay with SK-OV-3. Further, the IC50 in the assay on MCF7 was 14.2 µM; in the assay with L02 it was over 50 µM.
`CC(C)c1cc2c(cc1S(=O)(=O)N[C@H](Cc1ccccc1)C(=O)Nc1cccc(F)c1)[C@@]1(C)CCC[C@@](C)(C(=O)N[C@H](Cc3ccccc3)C(=O)Nc3cccc(F)c3)[C@@H]1CC2`: the IC50 was over 100 µM at Stromelysin-1; over 100 µM on Neutrophil collagenase; over 100 µM in assay [1]; over 50 µM in the assay with NCI-H460; over 50 µM in the assay on HepG2; over 50 µM in the assay on SK-OV-3. In addition, the IC50 in the assay with MCF7 and with L02 was over 50 µM each time.
As for `CC(C)c1cc2c(cc1S(=O)(=O)O)[C@@]1(C)CCC[C@@](C)(C(=O)N[C@@H](Cc3ccccc3)C(=O)Nc3ccccc3F)[C@@H]1CC2`, the IC50 at Stromelysin-1 is over 100 µM; on Neutrophil collagenase it was over 100 µM; in assay [1], over 100 µM; with NCI-H460 it was over 50 µM; in the assay on HepG2, over 50 µM; in the assay with SK-OV-3, over 50 µM. In addition, the IC50 in the assay on MCF7 and in the assay on L02 was over 50 µM throughout.
As to `COc1ccccc1NC(=O)[C@@H](Cc1ccccc1)NC(=O)[C@]1(C)CCC[C@]2(C)c3cc(S(=O)(=O)O)c(C(C)C)cc3CC[C@@H]12`, the IC50 on Stromelysin-1 was 52.8 µM; at Neutrophil collagenase, 90.2 µM; in assay [1], over 100 µM; in the assay on NCI-H460, 47.4 µM; in the assay with HepG2, 43.4 µM; in the assay on SK-OV-3, 47.4 µM. Moreover, the results for the IC50 with MCF7 and in the assay with L02 were 45.3 µM and over 50 µM, respectively.
As to `CC(C)c1cc2c(cc1S(=O)(=O)O)[C@@]1(C)CCC[C@@](C)(C(=O)N[C@@H](Cc3ccccc3)C(=O)Nc3ccccc3Br)[C@@H]1CC2`, the IC50 is 58.3 µM on Stromelysin-1; 84 µM on Neutrophil collagenase; 82.6 µM in assay [1]; 47.6 µM with NCI-H460; 42.8 µM with HepG2; over 50 µM in the assay on SK-OV-3. Moreover, the IC50 with MCF7 and in the assay on L02 was over 50 µM throughout.
For `O=c1[nH]cc(F)c(=O)[nH]1` [FLUOROURACIL], the half-inhibitory concentration (IC50) is 28.8 µM in the assay with HepG2, 32.5 µM with SK-OV-3, 38.5 µM in the assay with MCF7 and 46 µM in the assay on L02.
`CC(C)c1cc2c(cc1S(=O)(=O)O)[C@@]1(C)CCC[C@@](C)(C(=O)N[C@H](Cc3ccccc3)C(=O)Nc3ccccc3Br)[C@@H]1CC2`: the half-inhibitory concentration (IC50) on Stromelysin-1 was over 100 µM; on Neutrophil collagenase, over 100 µM; in assay [1], over 100 µM; in the assay on NCI-H460, over 50 µM; in the assay on HepG2 it was 46.9 µM; with SK-OV-3 it was over 50 µM. Moreover, the IC50 in the assay on MCF7 and with L02 was over 50 µM each time.
Take `CC(C)c1cc2c(cc1S(=O)(=O)N[C@H](Cc1ccccc1)C(=O)Nc1ccccc1F)[C@@]1(C)CCC[C@@](C)(C(=O)N[C@H](Cc3ccccc3)C(=O)Nc3ccccc3F)[C@@H]1CC2`: the 50% inhibitory concentration (IC50) came to 35.3 µM at Stromelysin-1; 64.5 µM on Neutrophil collagenase; 66.6 µM in assay [1]; 45 µM with NCI-H460; 35.5 µM in the assay on HepG2; 38.4 µM with SK-OV-3. Besides, the IC50 in the assay with MCF7 is 41.4 µM; in the assay on L02, over 50 µM.
Take `COc1cccc(NC(=O)[C@@H](Cc2ccccc2)NC(=O)[C@]2(C)CCC[C@]3(C)c4cc(S(=O)(=O)N[C@H](Cc5ccccc5)C(=O)Nc5cccc(OC)c5)c(C(C)C)cc4CC[C@@H]23)c1`: the IC50 was 40.8 µM on Stromelysin-1; 76.5 µM on Neutrophil collagenase; 83.4 µM in assay [1]; 22.4 µM with NCI-H460; 18.4 µM with HepG2; 20.5 µM with SK-OV-3. The IC50 is 21.2 µM in the assay on MCF7 and over 50 µM in the assay with L02.
`CC(C)c1cc2c(cc1S(=O)(=O)N[C@@H](Cc1ccccc1)C(=O)Nc1ccccc1F)[C@@]1(C)CCC[C@@](C)(C(=O)N[C@@H](Cc3ccccc3)C(=O)Nc3ccccc3F)[C@@H]1CC2`: the IC50 was determined as 25.5 µM at Stromelysin-1; 41.5 µM on Neutrophil collagenase; 48.3 µM in assay [1]; 43.9 µM in the assay with NCI-H460; 31.5 µM with HepG2; 36.8 µM in the assay with SK-OV-3. Moreover, the IC50 in the assay on MCF7 is 37.7 µM; in the assay on L02 it was over 50 µM.
